High-throughput results from PubChem BioAssay.
Platelet DG rel: modulates dense granule release in human platelets. 300,000 compounds, 0.22% hits. human platelet-rich plasma, SFLLRN dense granule ATP release, luminescence. inhibition, %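 (compounds screened at 7.5 µM in platelet-rich plasma)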;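 active = mean replicate score, as percent of positive control, at or above 50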
SENP8 block-1: inhibitors of human SENP8 protease; inhibition, % at 10 µM; purified SENP8, Z-RLRGG-aminoluciferin cleavage, luminescence; 330,000 compounds, 1.2% hits; in the data active = inhibition above about 50%
Target sequence (Q96LD8 whole entry, looked up): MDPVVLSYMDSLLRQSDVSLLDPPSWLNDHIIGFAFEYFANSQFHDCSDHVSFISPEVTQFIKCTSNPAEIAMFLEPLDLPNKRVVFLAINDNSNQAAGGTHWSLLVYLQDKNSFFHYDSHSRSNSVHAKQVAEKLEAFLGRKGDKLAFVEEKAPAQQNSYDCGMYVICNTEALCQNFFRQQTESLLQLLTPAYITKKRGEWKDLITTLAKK
SENP7 block: SENP7 protease inhibition; Q9BQF6; recombinant SENP7, Z-RLRGG-aminoluciferin luminescence, 40 min; inhibition, % at 5 µM; 330,000 compounds, 1.5% hits; AID 434973;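 active = inhibition above about 50% at the single test dose, limit read from the data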
SENP6 inh: inhibitors of human SENP6 protease; AID 2599; inhibition, % at 10 µM; 330,000 compounds, 1.8% hits; Q9GZR1; Recombinant SENP6 catalytic domain, aminoluciferin luminescence;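 active = inhibition above about 50% at the single tested dose, limit read from the data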
SENP1 inh: blocks the human SENP1 SUMO protease catalytic domain; recombinant SENP1 catalytic domain, CyPet-SUMO1-YPet FRET cleavage; 360,000 compounds, 0.21% hits; inhibition, % at 10 µM; Q9P0U3;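 active = inhibition at least 30% at 10 µM, raw YFP signal under a set limit, fluorescence ratio 0.5 to 1.5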
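Compound: 10 µM single point, 0.5% DMSO; Test system: hSENP1 catalytic domain, recombinant; Timing: 50 min reaction at room temperature; Technique: FRET, CFP and YFP emission; Control set: no-enzyme wells low, DMSO-plus-enzyme wells high control.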
SENP8 block-2: blocks human SENP8 cleavage of Nedd8 substrate | inhibition, % at 20 µM | recombinant SENP8, Nedd8 substrate fluorescence | 360,000 compounds, 0.64% hits; in the data active = inhibition mostly above about 40%, no sharp cut-off; inactive = mostly below about 27%
SENP8 confirm: human SENP8 inhibition, confirmed; shares compounds with SENP7 block; Recombinant SENP8, Z-RLRGG-aminoluciferin luminescence, 60 min; inhibition, % at 12.5 µM; 6,200 compounds, 40% hits;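 active = mean inhibition across replicates above about 50%, limit read from the data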
SENP6 conf: confirmation of human SENP6 protease inhibitors; shares compounds with SENP7 block; recombinant SENP6, Z-RLRGG-aminoluciferin luminescence; inhibition, % at 12.5 µM; 6,200 compounds, 58% hits; AID 488915
SENP7 conf: confirmation of human SENP7 protease inhibitors | 6,200 compounds, 69% hits | inhibition, % at 12.5 µM | shares compounds with SENP7 block | recombinant SENP7, Z-RLRGG-aminoluciferin luminescence, 40 min
Casp3 select: selectivity test for SENP inhibitors: human caspase-3 inhibition | shares compounds with SENP7 block | purified caspase-3, Z-DEVD-aminoluciferin luminescence, 60 min | inhibition, % at 12.5 µM | 6,200 compounds, 60% hits | AID 488918;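 active = mean inhibition above about 50%, limit read from the data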
Target sequence (P42574 28-227 limits assumed): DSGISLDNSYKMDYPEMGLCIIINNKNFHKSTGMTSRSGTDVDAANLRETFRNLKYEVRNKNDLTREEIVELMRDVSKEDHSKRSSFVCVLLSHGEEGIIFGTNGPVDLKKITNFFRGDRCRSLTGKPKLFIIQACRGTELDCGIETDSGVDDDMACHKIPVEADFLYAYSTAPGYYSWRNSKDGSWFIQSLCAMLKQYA
SENP luc ctr: counter-screen for SENP inhibitors: luminescence interference. Pre-incubated SENP8/Z-RLRGG-aminoluciferin, luciferase luminescence interference. 6,200 compounds, 39% hits. AID 488919. shares compounds with SENP7 block. inhibition, % at 12.5 µM;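 active = mean inhibition above about 50% when retested at one dose, limit read from the data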
Large screens that a line does not name were inactive (follow-up assays come after a bar, where shown). The list is not random: actives were taken first. Their share in the collection is about 2.6%.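 The calls were made as follows, unless noted: active = mean inhibition above about 50% in the one-dose retest (limit read from the data); inactive = the rest.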

CCOC(=O)c1nc(C)n(-c2cc(Cl)cc(Cl)c2)n1	none
CN(C)c1ccc(N=Cc2nc(-c3ccccc3)oc2OC(=O)c2cccc(Br)c2)cc1	SENP6 inh 78.4 | SENP8 confirm inactive | SENP6 conf inactive | SENP7 conf inactive | Casp3 select inactive | SENP luc ctr inactive
CC(=O)Nc1ccc(NC(=O)CC2Nc3cccc4cccc(c34)NC2=O)cc1 (centres undefined)	SENP8 block-1 75.0, SENP7 block 74.6, SENP6 inh 93.5 | SENP8 confirm inactive | SENP6 conf inactive | SENP7 conf inactive | Casp3 select inactive | SENP luc ctr inactive
Cc1ccc(NC(=O)Nc2cccs2)cc1	SENP8 block-1 55.2, SENP6 inh 64.2 | SENP8 confirm inactive | SENP6 conf 55.7 | SENP7 conf 87.4 | Casp3 select 64.8 | SENP luc ctr inactive
CC(=O)Nc1ccc(-c2cn3cc(C)ccc3n2)cc1	none
C(=N\Nc1nc2ccccc2[nH]1)/c1ccc2ncccc2c1	none
Cc1cc(C(=O)NNC(C)Cc2ccccc2)no1 (centres undefined)	none (no result: Platelet DG rel, SENP8 block-1, SENP7 block, SENP6 inh)
Cc1c(C(=O)O)cccc1-c1ccc(/C=C2/NC(=O)N(c3ccccc3)C2=O)o1	SENP8 block-1 60, SENP6 inh 64 | SENP8 confirm inactive | SENP6 conf 79 | SENP7 conf 92 | Casp3 select inactive | SENP luc ctr inactive
Cc1c(C(=O)Nc2nnc(C(F)(F)F)s2)oc2ccccc12	SENP7 block 62.3 | SENP8 confirm 52.7 | SENP6 conf 53.9 | SENP7 conf 59.6 | Casp3 select 58.9 | SENP luc ctr inactive
O=C(O)c1cccc(N/N=C/c2ccc(OC(F)(F)F)cc2)c1	SENP8 block-1 98, SENP6 inh 99 | SENP8 confirm inactive | SENP6 conf 100 | SENP7 conf 103 | Casp3 select 94 | SENP luc ctr 99
Cc1cccc(N=Nc2c(C)nn(-c3ccccc3)c2N)c1C	none
Cc1ccccc1-c1nc(-c2ccc(Br)o2)no1	SENP8 block-1 58, SENP7 block 67, SENP6 inh 72 | SENP8 confirm inactive | SENP6 conf 64 | SENP7 conf 86 | Casp3 select inactive | SENP luc ctr inactive
C(=N\Nc1ccccn1)/c1cccnc1	none
Cc1ccc(-c2nnc(-c3ccc4c(c3)OCO4)o2)cc1	SENP7 block 83 | SENP8 confirm inactive | SENP6 conf inactive | SENP7 conf inactive | Casp3 select inactive | SENP luc ctr inactive
CC(=O)c1cccc(NC(=O)c2ccc(OC3CSC3)cc2)c1	none
O=C(Nc1cccc(NC(=O)c2ccc(-c3ccc(Br)cc3)o2)c1)c1ccco1	none
O=C(NCCCn1ccnc1)c1ccc2nccnc2c1	none
CC(=O)Nc1ccc(C(=O)COC(=O)C2CCCCC2)c(F)c1	SENP8 block-1 57, SENP7 block 58, SENP6 inh 78 (no result: Platelet DG rel) | SENP8 confirm inactive | SENP6 conf inactive | SENP7 conf 80 | Casp3 select inactive | SENP luc ctr inactive
COC(=O)c1sc(-c2ccc(C(C)(C)C)cc2)cc1NC(=O)COCC(=O)O	none
CCOc1ccc(NC(=O)Nc2cccnc2)cc1	SENP7 block 57.9, SENP6 inh 60.1 | SENP8 confirm inactive | SENP6 conf inactive | SENP7 conf 74.7 | Casp3 select 74.0 | SENP luc ctr inactive
